# Test results reported in article PMC6522656 (Heliyon, 2019).
# What was measured:
# [1] = test system: mouse fibroblast (NIH/3T3); assay: MTT cytotoxicity assay, NIH/3T3; format: cell-based; details: NIH3T3, 72 h, read-out: IC50 3T3 Normal
# In short: (§1)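 Cells grown as monolayers in DMEM with 4.5 g glucose, 10% FBS and 1% penicillin/streptomycin. Seeded cells exposed for 72 h to several concentrations of test compound (0.1–100 μM), then given MTT for 4 h. Formazan dissolved in DMSO; absorbance read at 570 nm. IC50 taken as the mean of three independent experiments in triplicate; 100 μM cut-off.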
# HT-29 cancer cells = assay: MTT cytotoxicity assay, HT-29; format: cell-based; details: Homo sapiens, HT-29, 72 h, read-out: IC50 HT-29 Colon
# In short: as §1
# DU-145 cells = assay: MTT cytotoxicity assay, DU-145; format: cell-based; details: Homo sapiens, DU-145, 72 h, read-out: IC50 DU-145 Prostate
# In short: as §1
# HCT-116 = assay: MTT cytotoxicity assay, HCT-116; format: cell-based; details: Homo sapiens, HCT-116, 72 h, read-out: IC50 HCT-116 Colon
# In short: as §1
# HEK293/pcDNA3.1 = assay: MTT cytotoxicity assay, HEK293/pcDNA3.1; format: cell-based, human; details: for IC50: Homo sapiens, HEK293, 72 h, read-out: IC50 HEK293/pcDNA.3.1 Normal; for significant cytotoxicity in human embryonic kidney cells: at a concentration of less than 50 μM
# In short: as §1
# A2780 cells [2] = assay: Colony formation assay; format: cell-based; details: 10 or 20 μM, incubated 24 hrs, colonies over 2 weeks
# In short: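 A2780 cells exposed to vehicle (0 μM) or test compound (10 or 20 μM) for 24 h, then reseeded at very low density in six-well plates and grown 2 weeks. Colonies fixed, stained and counted under a microscope; colony formation rate calculated. Repeated independently in triplicate.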
# A2780 cells [3] = assay: Nuclear condensation-based apoptosis assay; format: cell-based; details: 5, 10, or 20 μM at 24 and 48 h
# A2780 cells [4] = assay: Annexin V based apoptosis assay; format: cell-based; details: 24 h; for Q1 (flow cytometry quadrant): control Q1 94.1%; for Q2 (flow cytometry quadrant, apoptosis): control Q2 5.87 %
Structure (SMILES),IC50 [1] [µM],IC50 (HT-29 cancer cells) [µM],IC50 (DU-145 cells) [µM],IC50 (HCT-116) [µM],IC50 (HEK293/pcDNA3.1) [µM],significant cytotoxicity in human embryonic kidney cells (HEK293/pcDNA3.1),colony formation of A2780 cells (A2780 cells [2]),nuclear morphology of A2780 cells (DAPI staining) (A2780 cells [3]),Q1 (flow cytometry quadrant) (A2780 cells [4]; 10 μM) [%],"Q2 (flow cytometry quadrant, apoptosis) (A2780 cells [4]; 10 μM) [%]",Q1 (flow cytometry quadrant) (A2780 cells [4]; 20 μM) [%],"Q2 (flow cytometry quadrant, apoptosis) (A2780 cells [4]; 20 μM) [%]"
"COc1ccc2nc(Cl)c(C=C3C(=O)Nc4ccccc43)cc2c1 [LM04, 3-((2-chloro-6-methoxyquinolin-3-yl)methylene)indolin-2-one]",> 100,> 100,47.2,60.9,39.9,produced significant cytotoxicity,,,,,,
"O=C1Nc2ccccc2C1=Cc1cc2ccc(Cl)cc2nc1Cl [LM09, 3-((2,7-dichloroquinolin-3-yl)methylene)indolin-2-one]",> 100,> 100,54.9,75.2,63.2,,,,,,,
"O=C1Nc2ccccc2C1=Cc1cc2cc(Br)ccc2nc1Cl [LM10, 3-((6-bromo-2-chloroquinolin-3-yl)methylene)indolin-2-one]",> 100,> 100,> 100,41.3,50.5,produced significant cytotoxicity,,,,,,
"O=C1Nc2ccccc2C1=Cc1cc2ccc3ccccc3c2nc1Cl [LM11, 3-((2-chlorobenzo[h]quinolin-3-yl)methylene)indolin-2-one]",> 100,> 100,95.7,> 100,75.3,,,,,,,
"Cc1ccc2nc(Cl)c(C=C3C(=O)Nc4ccccc43)cc2c1 [LM02, 3-((2-chloro-6-methylquinolin-3-yl)methylene)indolin-2-one]",> 100,> 100,> 100,52.1,73.4,,,,,,,
"O=C1Nc2ccccc2C1=Cc1cc2ccccc2nc1Cl [LM01, 3-((2-chloroquinolin-3-yl)methylene)indolin-2-one]",> 100,> 100,77.5,> 100,64.5,,,,,,,
"Cc1cc2cc(C=C3C(=O)Nc4ccccc43)c(Cl)nc2cc1C [LM03, 3-((2-chloro-6,7-dimethylquinolin-3-yl)methylene)indolin-2-one]",> 100,> 100,> 100,> 100,97.4,,,,,,,
"COc1cccc2cc(C=C3C(=O)Nc4ccccc43)c(Cl)nc12 [LM07, 3-((2-chloro-8-methoxyquinolin-3-yl)methylene)indolin-2-one]",> 100,> 100,11,> 100,80.8,,,,,,,
"COc1cc2cc(C=C3C(=O)Nc4ccccc43)c(Cl)nc2cc1OC [LM06, 3-((2-chloro-6,7-dimethoxyquinolin-3-yl)methylene)indolin-2-one]",> 100,> 100,> 100,75,> 100,,,,,,,
"COc1ccc2cc(C=C3C(=O)Nc4ccccc43)c(Cl)nc2c1 [LM05, 3-((2-chloro-7-methoxyquinolin-3-yl)methylene)indolin-2-one]",> 100,> 100,> 100,56.2,> 100,,,,,,,
"O=C1Nc2ccccc2C1=Cc1cc2cc(Cl)ccc2nc1Cl [LM08, 3-((2,6-dichloroquinolin-3-yl)methylene)indolin-2-one]",> 100,> 100,91.2,77.8,64.3,,significantly inhibited,nuclear condensation,64.8,34.6,61.5,36.9
